Screening results (PubChem BioAssay)
The list is not random: actives were taken first. Their share in the collection is about 0.59%.
V1R ag counter: activates human V1a receptor in oxytocin agonist counter-screen. P37288. CHO-V1R cells, Fluo-8 calcium fluorescence, agonist mode; 0% DMSO, 100% 3 nM vasopressin. activation, % at 3 µM. actives 0.25% (n = 320,000). AID 2797;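 active = activation above the mean activation of all tested compounds plus 3 SD, per screening run, cut at about 20% in these data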;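 note: signal is peak over basal fluorescence ratio across a 100 second FLIPR read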
OXTR potentiator: potentiators of human oxytocin receptor; P30559; CHO-OTR cells, Fluo-8 calcium fluorescence, potentiator mode; 0% = oxytocin EC15, 100% = EC100; activation, % at 3 µM; actives 0.061% (n = 320,000); AID 2445;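 active = activation above that plate's cutoff, the mean activation of tested compounds plus 3 SD, cut at about 6.6% in these data, passing the limit was not always enough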;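 note: 100% uses oxytocin at 75 nM as the full agonist control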
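Replication – single well per compound, singlicate · Assay system – CHO cell line stably expressing human OTR · Timing – 6 min pre-incubation, 100 s read · Measure – normalized max/min fluorescence ratio, % activation · Doses – 3.0 µM, one dose · Detection – Fluo-8 calcium dye fluorescence · Probe or stimulus – oxytocin near EC15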
OXTR ag: agonists of human oxytocin receptor; actives 0.32% (n = 320,000); CHO-OTR cells, Fluo-8 calcium fluorescence; normalized: DMSO 0%, oxytocin 100%; P30559; activation, % at 3 µM;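 active = activation above the mean of all tested compounds plus 3 SD, cutoff set per screening run, cut at about 20% in these data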;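 note: peak over basal fluorescence ratio from a 100 s FLIPR kinetic read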
TRPML3 agonist: human mucolipin-3 channel agonism; HEK293 TRPML3-YFP, Fluo-8 calcium fluorescence; 100% = the carbachol control signal; AID 1448; activation, % at 3 µM; actives 0.29% (n = 220,000);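 active = activation above its plate's cutoff, the mean activation of the plate's test wells plus 3 SD, cut at about 12% in these data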;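 note: 0% = DMSO only wells and 100% = carbachol wells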
Target sequence (Q8TDD5 whole entry, looked up): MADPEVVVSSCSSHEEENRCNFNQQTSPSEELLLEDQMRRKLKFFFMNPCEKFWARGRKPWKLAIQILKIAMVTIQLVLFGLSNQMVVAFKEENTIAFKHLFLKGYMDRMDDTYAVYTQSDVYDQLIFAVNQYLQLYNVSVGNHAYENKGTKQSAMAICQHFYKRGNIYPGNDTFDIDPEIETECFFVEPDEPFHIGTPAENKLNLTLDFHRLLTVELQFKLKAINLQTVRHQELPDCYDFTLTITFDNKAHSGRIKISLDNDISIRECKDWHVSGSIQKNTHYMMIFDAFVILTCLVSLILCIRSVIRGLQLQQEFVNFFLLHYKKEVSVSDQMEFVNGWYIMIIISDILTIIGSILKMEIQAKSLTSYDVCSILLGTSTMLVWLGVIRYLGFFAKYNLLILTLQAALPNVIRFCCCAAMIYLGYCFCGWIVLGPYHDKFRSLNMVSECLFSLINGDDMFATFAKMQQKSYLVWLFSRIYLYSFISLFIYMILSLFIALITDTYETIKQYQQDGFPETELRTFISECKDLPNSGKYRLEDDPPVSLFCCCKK
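Material: HEK293 cells stably carrying human TRPML3-YFP; compound dosing: single dose, 3 µM final nominal compound, 0.3% DMSO final; incubation: 1-h 37 °C dye load, 5-s basal, 120-s post-compound reads; technique: Fluo-8 intracellular calcium fluorescence, excitation 470-495 nm, emission 515-575 nm; read-out basis: percent activation from peak-to-basal fluorescence ratio, scaled between DMSO and carbachol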
TRPN1 ag: agonists of zebrafish TRPN1 channel; HEK293 zebrafish TRPN1-YFP, Fluo-8 calcium fluorescence; 100% = response to 87 µM carbachol; activation, % at 3 µM; actives 0.18% (n = 220,000);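 active = activation above its plate's cutoff, the mean activation of test wells on that plate plus 3 SD, cut at about 19% in these data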;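 note: 0% = DMSO alone and 100% = 87 µM carbachol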
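Control set: carbachol 87 µM as high control, DMSO as low control; system: HEK293 stable line with zebrafish TRPN1-YFP; read-out: % activation versus carbachol response; detection: intracellular calcium fluorescence with Fluo-8; doses: single test compound dose, 3 µM nominal, 0.3% DMSO; schedule: dye 1 h 37 °C plus 30 min RT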
TRPN1 ag 2: counter-screen for TRPML3 agonists: agonists of zebrafish TRPN1 channel; shares compounds with TRPML3 agonist; HEK293 zebrafish TRPN1-YFP, Fluo-8 calcium fluorescence; scaled: carbachol wells 100%, DMSO wells 0%; activation, % at 3 µM; actives 10% (n = 310); AID 1525;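 active = mean activation over replicates above a set limit taken from the earlier TRPN1 channel primary screen, cut at about 19% in these data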;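 note: 100% = carbachol and 0% = 0.3% DMSO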
TRPML3 ag conf: confirmation of human TRPML3 channel agonists | AID 1526 | HEK293 TRPML3-YFP, Fluo-8 calcium fluorescence; 100% set by carbachol, 0% by DMSO | activation, % at 3 µM | shares compounds with TRPML3 agonist | actives 80% (n = 310);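 active = activation above a set limit derived from the earlier primary screen, cut at about 12% in these data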
Starred values were filed as active, the others as inactive; . = no result given.

SMILES	V1R ag counter	OXTR potentiator	OXTR ag	TRPML3 agonist	TRPN1 ag	TRPN1 ag 2	TRPML3 ag conf
CC(C)CCC(C)NC(=O)CN1C(=O)NC(C)(c2ccc3ccccc3c2)C1=O (centres undefined)	3	-8	-1	.	.	.	.
COc1cc(CNCCc2ccccc2)ccc1OCc1ccc(Cl)nc1	7	-10	15	0	1	.	.
O=C(NCC(c1ccco1)N1CCCC1)c1ccccc1Sc1ccc(C(F)(F)F)cc1[N+](=O)[O-] (centres undefined)	0	0	-1	.	.	.	.
O=C(c1ccccc1F)N1CCN(C(=O)C(c2ccccc2)c2ccccc2)CC1	1	-2	1	.	.	.	.
CCSC1=N/C(=C\c2ccc3c(c2)OCO3)C(=O)S1	0	-12	-2	1	0	.	.
Cc1cc(S(=O)(=O)N2CCCCCC2)c(Cl)cc1Cl	-2	-17	-3	26*	0	-2	27*
ClC(Cl)(Cl)c1nc2ccccc2n2nncc12	-1	-1	-2	.	.	.	.
CCCn1cc(S(=O)(=O)c2ccc(F)cc2)c(=O)c2cc(OCC)ccc21	0	-1	-1	.	.	.	.
CC1(C)CSC(=S)N1S(=O)(=O)c1ccccc1	0	1	1	32*	0	1	20*
Cc1ccccc1C1=NC(C(F)(F)F)(C(F)(F)F)c2c(n(C)c(=O)n(C)c2=O)N1	0	-4	-1	0	0	.	.
O=C(COC(=O)CC1Sc2ccccc2NC1=O)NCc1ccccc1 (centres undefined)	1	-3	-1	.	.	.	.
CCNC(=S)N(Cc1cccs1)Cc1cc2cc(OCC)ccc2[nH]c1=O	0	-14	-1	17*	1	-1	16*
CN(C1CCCCC1)S(=O)(=O)c1cccc(C#N)c1	0	-9	-1	63*	0	0	44*
COC(=O)c1ccc(NC(=S)NC(=O)c2cc(-c3ccccc3)nc3ccccc23)cc1	1	-8	1	1	0	.	.
CCOc1c(S(=O)(=O)N2CCCC2)ccc(Cl)c1Cl	-1	-11	-1	19*	0	0	41*
Cc1ccc(-c2c(C(=O)N/N=C/c3ccc(C)o3)nnn2-c2nonc2N)cc1	5	-10	3	.	.	.	.
O=C(COc1ccccc1C(=O)O)Nc1nc2ccc([N+](=O)[O-])cc2s1	10	-30	15	14*	17	22*	8
CN(c1ccccc1)S(=O)(=O)c1cc(Cl)ccc1Cl	-2	0	-1	49*	-2	-3	67*
O=C(O)c1cccc(CN2C(=O)c3ccccc3C2=O)c1	0	-13	0	.	.	.	.
O=C(OCC(=O)c1ccc(Cl)cc1Cl)c1cnccn1	1	-6	0	.	.	.	.
Cc1ccc(S(=O)(=O)c2c(C)nn(C(C)(C)C)c2OC(=O)C2CCCC2)cc1	1	-12	1	32*	2	2	24*
Cc1ccc(S(=O)(=O)n2nccc2-c2c(-c3ccc(Cl)cc3)noc2C)cc1	2	-7	-1	82*	1	0	106*
COC(=O)c1[nH]c2c(c1C)C(=O)CC(c1cccs1)C2 (centres undefined)	4	-3	2	26*	1	0	0
Cc1ccccc1N1CCN(S(=O)(=O)c2ccccc2)CC1	-1	-6	-2	65*	-1	-2	36*
CCOc1ccc(N(C)S(=O)(=O)c2ccc(C)c(C(=O)Nc3nnc(C4CC4)s3)c2)cc1	4	-7	2	.	.	.	.
SMILES	V1R ag counter	OXTR potentiator	OXTR ag	TRPML3 agonist	TRPN1 ag	TRPN1 ag 2	TRPML3 ag conf
CCOC(=O)c1sc(=S)n(C)c1NC(=O)c1ccc(C(C)(C)C)cc1	7	-16	3	14*	11	16	10
COc1ccc(C(C)(C)C)cc1NC(=O)c1cc(S(=O)(=O)N(C)C)ccc1N1CCCC1	-2	-9	-3	34*	-2	0	33*
COc1ccccc1N1CCN(C(=O)C2CCCCN2S(=O)(=O)c2ccc(C)cc2)CC1 (centres undefined)	1	-6	-2	14*	1	0	11
CC1CCCCC12NC(=O)N(CC(=O)c1ccc3c(c1)OCO3)C2=O (centres undefined)	0	2	-1	.	.	.	.
O=C(Nc1ccc(S(=O)(=O)Nc2ncccn2)cc1)c1ccccc1Br	0	-14	0	.	.	.	.
S=C(NC1CCCCC1)N1CCOCCOCCN(C(=S)NC2CCCCC2)CCOCC1	0	-11	-4	18*	1	-1	33*
CC(c1ccccc1)C1CC(=O)N(C2CCCCC2)C1=O (centres undefined)	-2	-6	-2	27*	-1	0	25*
N#Cc1cnn(-c2ccccc2)c1NC(=O)c1ccccc1F	0	5	1	.	.	.	.
O=C(c1ccccc1F)N(NC(=O)C(O)(c1ccccc1)c1ccccc1)c1ccccc1	-1	-8	-2	18*	-3	-2	30*
Cc1ccc(C(=O)NC(=S)NNC(=O)c2ccccc2[N+](=O)[O-])cc1	1	-7	2	0	0	.	.
Cc1ccc(S(=O)(=O)N2CCC(=O)N(C(COCc3ccc(C(F)(F)F)cc3)C(C)C)CC2)cc1 (centres undefined)	1	-10	0	55*	1	0	77*
On1onc2c3cc(-c4ccccc4)nc3ccc21	1	-10	3	12*	1	3	1
CCCCn1c(C)cc(C)c(S(=O)(=O)c2ccccc2C)c1=O	-1	-9	-1	18*	-2	-2	58*
O=C(Nc1c(S(=O)(=O)c2ccc(Cl)cc2)csc1Br)c1ccccc1Cl	-1	-6	-4	33*	-2	-2	44*
COCCCNC(=O)Cc1ccc(S(=O)(=O)N2CCOCC2)s1	0	5	1	.	.	.	.
CCOc1ccc(Cl)cc1S(=O)(=O)N1CCCC1	0	-4	-1	1	-1	.	.
COc1cccc(CN(CC2CCCO2)S(=O)(=O)c2ccc(S(=O)(=O)N(C)C)cc2)c1 (centres undefined)	0	-2	-1	14*	0	1	17*
